Assay results gathered from unrelated publications.
Cell line: MCF7
Effect on: cell growth or viability

SMILES	test	conditions	IC50
O=C1CS/C(=N\c2cc(C(F)(F)F)ccc2-c2nnc(N3C(=O)CS/C3=N\c3cccc(Cl)c3)s2)N1c1cccc(Cl)c1	MTT		49.2 µM
CC(=O)O[C@H]1C(=O)[C@@]2(C)[C@H]([C@H](OC(=O)c3ccccc3)[C@]3(O)C[C@H](OC(=O)[C@H](O)[C@@H](NC(=O)c4ccccc4)c4ccccc4)C(C)=C1C3(C)C)[C@]1(OC(C)=O)CO[C@@H]1C[C@@H]2O	MTT	48 h	> 100 µM
O=C1CSC(=Nc2cc([N+](=O)[O-])ccc2[N+](=O)[O-])N1c1nnc(-c2ccc(C(F)(F)F)cc2N=C2SCC(=O)N2c2cc([N+](=O)[O-])ccc2[N+](=O)[O-])s1	MTT		83.4 µM
COc1cccc2c1C(=O)c1c(O)c3c(c(O)c1C2=O)C[C@@](O)(C(=O)CO)C[C@@H]3O[C@H]1C[C@H](N)[C@H](O)[C@H](C)O1	MTT	48 h	8.87 µM
CCCCCCCNC1=C(n2cncn2)C(=O)c2ccccc2C1=O	MTT	24 h	22.3 µg/mL
CC(=O)c1nc2ccccc2n1Cc1cn([C@@H]2OC[C@@H](O)[C@H](O)[C@H]2O)nn1	LDH	48 h	2.08 µM
COc1ccc(NC(=S)N/N=C/c2cccc3cc4ccccc4nc23)cc1	MTT	48 h	> 50 µM
C/C(=N\C1CCCCC1/N=C(\C)c1c(O)c2ccccc2oc1=O)c1c(O)c2ccccc2oc1=O (centres unmarked)	MTT	48 h	66.4 µM
CC(=O)O[C@@H]1[C@@H](OC(C)=O)[C@H](OC(C)=O)CO[C@H]1n1cc(Cn2c(C(=O)/C=C/c3ccc(F)cc3)nc3ccccc32)nn1	LDH	48 h	2.98 µM
Fc1ccc2c(-c3nnc(Cc4ccccc4)s3)nn(Cc3ccccc3)c2c1		48 h	161 µM
CC(C)c1cccc(C(C)C)c1N=C1C(=O)N(Cc2cccc(Cl)c2)c2ccccc21	MTT	48 h	46.5 µM
NNc1nc2ccc(Br)cc2c(=O)n1-c1ccc(Cl)cc1	MTT	48 h	12.8 µM
CCc1ccc(N=C2C(=O)Nc3ccccc32)cc1	MTT	48 h	51.7 µM
O=C(O)c1cn(Cc2ccc(C(F)(F)F)cc2)c2ccc(Oc3ccccc3)cc2c1=O	MTT	48 h	21.2 µM
CO[C@H]1[C@H](O[C@H]([C@H]2O[C@@H](n3ccc(=O)[nH]c3=O)[C@H](O)[C@@H]2O)[C@H](NCCCNC(=O)[C@@H](NC(=O)[C@@H](NC(=O)N[C@H](C(=O)O)C(C)C)[C@@H]2CCN=C(N)N2)[C@@H](O)C(C)C)C(=O)O)O[C@H](CN)[C@H]1O	WST-1		> 35 µM
Cc1ccc(CN2C(=O)C(=Nc3cccc(Cl)c3)c3ccccc32)cc1	MTT	48 h	2.26 µM
O=C1CS/C(=N\c2cc(C(F)(F)F)ccc2-c2nnc(N3C(=O)CS/C3=N\c3ccc(F)cc3)s2)N1c1ccc(F)cc1	MTT		22.5 µM
CN1CCC(NC2CCc3[nH]c4c(C(N)=O)ccc(-c5ccccc5Cl)c4c3C2)CC1 (centres unmarked)		96 h	0.0164 µM
COc1ccccc1-n1cc(CNC(=O)[C@@]2(C)[C@H](O)CC[C@@]3(C)[C@H]2CC[C@]2(C)[C@@H]3C(=O)C[C@@H]3[C@@H]4[C@@H](C)[C@H](C)CC[C@]4(C)CC[C@]32C)nn1	MTT	24 h	73.4 µM

SMILES	test	conditions	IC50
O=C(C=Cc1ccc(OCCCOc2ccc(C=CC(=O)c3cccs3)cc2)cc1)c1cccs1	MTT	48 h	30.1 µM
FC(F)(F)c1ccc(-c2nnc(-c3nn(Cc4ccc(Cl)cc4Cl)c4ccccc34)o2)cc1		48 h	71.1 µM
O=C1C(=Nc2ccc(Cl)cc2)c2ccccc2N1Cc1ccc([N+](=O)[O-])cc1	MTT	48 h	2.65 µM
COc1ccc(N(Cc2nc(-c3ccc(F)cc3)cs2)C(=O)CCCCCC(=O)NO)cc1	MTT	72 h	10.2 µM
CC(C)c1ccc(/C=C2\N=C(SCC(=O)O)N(c3ccccc3)C2=O)cc1	MTT		49.2 µg/mL
NS(=O)(=O)c1ccc(-n2nc(C(=O)NN=Cc3cccnc3)cc2-c2ccccc2)cc1	fluorescence	48 h	34.1 µM
O=[N+]([O-])c1cc(Br)c(O)c(C=NNc2ccccc2)c1	MTT	24 h	6.4 µM
C[C@H]1[C@H](C)CC[C@]2(C)CC[C@]3(C)C(=CC(=O)[C@@H]4[C@@]5(C)CC[C@@H](O)[C@](C)(C(=O)NCc6cn(-c7cccc(Br)c7)nn6)[C@@H]5CC[C@]43C)[C@H]12	MTT	24 h	67 µM
NS(=O)(=O)c1ccc(-n2nc(-c3nnc(S)o3)cc2-c2ccccc2)cc1	fluorescence	48 h	35.4 µM
O=[N+]([O-])c1cc(Br)c(O)c(C=NNc2ccc(C(F)(F)F)cc2)c1	MTT	24 h	8 µM
O=S(=O)([O-])c1ccc(O)c(C=NNC(=S)Nc2cccc3ccccc23)c1.[Na+]	MTT	24 h	> 800 µg/mL
O=C1CS/C(=N\c2cc(C(F)(F)F)ccc2-c2nnc(N3C(=O)CS/C3=N\c3ccc(Cl)cc3)s2)N1c1ccc(Cl)cc1	MTT		52.5 µM
c1ccc(Cn2nc(-c3nc(-c4ccccc4)n[nH]3)c3ccccc32)cc1		48 h	97.4 µM
CC1=CC(=O)C(C(C)C)=CC1=O	SRB	48 h	9.8 µM
CCOC(=O)C(=CNc1ccc(Oc2ccccc2)cc1)C(=O)OCC	MTT	24 h	102 µM
CN(C)C(=O)Nc1nc2ccc(Br)cc2c(=O)n1-c1ccccc1	MTT	48 h	109 µM
Cc1nc2ccc(-c3cccc(F)c3)cc2c(O)c1C(=O)O	MTT	48 h	≥ 100 µM
O=C(O)c1c[nH]c2ccc(Oc3ccccc3)cc2c1=O	MTT	24 h	311 µM
COc1ccc2c(-c3nc(-c4ccccc4)no3)nn(Cc3ccncc3)c2c1		48 h	86.5 µM

SMILES	test	conditions	IC50
S=C(N/N=C/c1cccc2cc3ccccc3nc12)Nc1ccccc1	MTT	48 h	> 50 µM
C[C@H]1[C@H](C)CC[C@]2(C(=O)O)CC[C@]3(C)C(=CC[C@@H]4[C@@]5(C)CC[C@H](O)C(C)(C)[C@@H]5CC[C@]43C)[C@H]12	MTT	24 h	27.3 µM
O=C(/C=C/c1ccc(F)cc1)c1nc2ccccc2n1Cc1cn([C@@H]2O[C@H](CO)[C@H](O)[C@H](O)[C@H]2O)nn1	LDH	48 h	1.99 µM
O=[N+]([O-])c1cc(Br)c(O)c(C=NNc2ccc(Br)cc2)c1	MTT	24 h	9.23 µM
CCOC(=O)c1c(C)nc2ccc(-c3cccc(F)c3)cc2c1O	MTT	48 h	10.5 µM
COc1cc(C2C3=C(Nc4nc(SC)[nH]c(=O)c42)c2ccccc2C3=O)ccc1O (centres unmarked)	MTT	72 h	> 1000 µM
Cc1ccc(NNc2nc3c(Cl)cc(Cl)cc3c(=O)n2-c2ccccc2)cc1	MTT	48 h	> 200 µM
Cc1nc2ccc(-c3ccc(F)cc3F)cc2c(O)c1C(=O)O	MTT	48 h	≥ 100 µM
COc1ccccc1/C=N/N=C1\C(=O)Nc2ccccc21	MTT	24 h	45.6 µg/mL
COc1cc(N=C2C(=O)Nc3ccccc32)cc(OC)c1	MTT	48 h	16.2 µM
CN(C)c1ccc(Nc2nc(-c3ccncc3)nc3c2CC(N)CC3)cc1 (centres unmarked)	MTT		15.8 µM
Cc1ccc(CN2C(=O)C(=Nc3c(C(C)C)cccc3C(C)C)c3ccccc32)cc1	MTT	48 h	53.1 µM
CNC(=O)c1cc(Oc2ccc(NC(=O)Nc3ccc(Cl)c(C(F)(F)F)c3)cc2)ccn1	MTT	48 h	7.06 µM
Fc1ccc2c(-c3ncc(-c4ccccc4)o3)nn(Cc3ccccc3)c2c1		48 h	71 µM
CC(C)c1cccc(C(C)C)c1N=C1C(=O)N(Cc2ccccc2)c2ccccc21	MTT	48 h	12.6 µM
NS(=O)(=O)c1ccc(-n2nc(C(=O)NN3C(=O)CCC3=O)cc2-c2ccccc2)cc1	fluorescence	48 h	32.5 µM
O=C1C(=Nc2ccc(Cl)cc2Br)c2ccccc2N1Cc1ccc([N+](=O)[O-])cc1	MTT	48 h	2.33 µM
O=c1[nH]cc(F)c(=O)[nH]1	MTT	48 h	11.3 µM
